# Experiments:
# [1] = system: Staphylococcus epidermidis; experiment: Antibacterial activity against Staphylococcus epidermidis ATCC 12228 after 24 hrs by browth microdilution assay; assay type: functional; settings: ATCC 12228, 24 h
# Summary of the method: (§1)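 Broth microdilution per CLSI. Colonies suspended in 0.9% saline and adjusted to McFarland 0.5. Compounds dissolved in DMSO, diluted with distilled water to 100, 50, 25, 12.5, 6.25 and 3.125 µg/ml, with DMSO as negative control. Gentamycin (Gram-negative) and amikacin (Gram-positive) served as reference drugs. Incubation at 37 °C for 24 h. MIC taken as the lowest concentration preventing visible growth.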
# Staphylococcus aureus = experiment: Antibacterial activity against Staphylococcus aureus ATCC 29213 after 24 hrs by browth microdilution assay; assay type: functional; settings: ATCC 29213, 24 h; summary of the method: as §1
# Enterococcus faecalis = experiment: Antibacterial activity against Enterococcus faecalis ATCC 29212 after 24 hrs by browth microdilution assay; assay type: functional; settings: ATCC 29212, 24 h; summary of the method: as §1
# Nakaseomyces glabratus = experiment: Antifungal activity against Candida glabrata ATCC 32554 after 48 hrs by browth microdilution assay; assay type: functional
# Summary of the method: (§2)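 Yeast colonies suspended in 0.9% saline and adjusted to McFarland 0.5, then tested by CLSI broth microdilution. Compounds in DMSO, diluted with distilled water to 3.125–100 µg/ml, with DMSO as negative control and nystatin as reference. Incubation at 37 °C, read after 48 h. MIC is the lowest concentration with no visible growth.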
# Candida albicans = experiment: Antifungal activity against Candida albicans ATCC 90028 after 48 hrs by browth microdilution assay; assay type: functional; summary of the method: as §2
# Candida tropicalis = experiment: Antifungal activity against Candida tropicalis ATCC 20336 after 48 hrs by browth microdilution assay; assay type: functional; summary of the method: as §2
# Pichia kudriavzevii = experiment: Antifungal activity against Candida krusei ATCC 6268 after 48 hrs by browth microdilution assay; assay type: functional; summary of the method: as §2
# MCF7 [2] = experiment: Cytotoxicity against human MCF7 after 24 hrs by MTT assay; assay type: functional, cell-based; settings: MCF7, 24 h
# Summary of the method: (§3)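 Cells grown in MEM with 10% FBS and 1% glutamine at 5% CO2, seeded at 1.0×10^4 cells. Exposed to compounds at 1–100 µM in medium containing 0.1% DMSO for 24 h at 37 °C. MTT (1 mg/ml) added for 5 h at 37 °C, then DMSO added and absorbance read at 540 nm. Run in triplicate; IC50 determined.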
# HeLa = experiment: Cytotoxicity against human HeLa after 24 hrs by MTT assay; assay type: functional, cell-based; summary of the method: as §3
# [3] = system: Staphylococcus aureus (ATCC 25923); experiment: Antibacterial activity against Staphylococcus aureus ATCC 25923 after 24 hrs by browth microdilution assay; settings: ATCC 25923, 24 h
# Enterobacter cloacae = experiment: Antibacterial activity against Enterobacter cloacae ATCC 13047 after 24 hrs by browth microdilution assay; assay type: functional; summary of the method: as §1
# Pseudomonas aeruginosa = experiment: Antibacterial activity against Pseudomonas aeruginosa ATCC 27853 after 24 hrs by browth microdilution assay; assay type: functional; summary of the method: as §1
# Proteus vulgaris = experiment: Antibacterial activity against Proteus vulgaris ATCC 13315 after 24 hrs by browth microdilution assay; assay type: functional; summary of the method: as §1
# Escherichia coli = experiment: microbe, parasite or virus in culture; settings: ATCC 25922, 24 h
# MCF7 [4] = experiment: Cytotoxicity against human MCF7 after 48 hrs by MTT assay; assay type: functional, cell-based; settings: MCF7, 48 h
# Summary of the method: (§4)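 MCF-7 cells in MEM with 10% FBS at 5% CO2 were exposed to compounds (1–100 µM, 0.1% DMSO vehicle) for 48 or 72 h before MTT read-out. IC50 values came from the MTT assay.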
# MCF7 [5] = experiment: Cytotoxicity against human MCF7 after 72 hrs by MTT assay; assay type: functional, cell-based; settings: MCF7, 72 h; summary of the method: as §4
Compound,MIC [1] [mg/L],MIC (Staphylococcus aureus) [mg/L],MIC (Enterococcus faecalis) [mg/L],"MIC (Nakaseomyces glabratus; ATCC 32554, 48 h) [mg/L]","MIC (Candida albicans; ATCC 90028, 48 h) [mg/L]","MIC (Candida tropicalis; ATCC 20336, 48 h) [mg/L]","MIC (Pichia kudriavzevii; ATCC 6268, 48 h) [mg/L]",IC50 (MCF7 [2]) [µM],IC50 (HeLa) [µM],MIC [3] [mg/L],"MIC (Enterobacter cloacae; ATCC 13047, 24 h) [mg/L]","MIC (Pseudomonas aeruginosa; ATCC 27853, 24 h) [mg/L]","MIC (Proteus vulgaris; ATCC 13315, 24 h) [mg/L]",MIC (Escherichia coli) [mg/L],further results
O=C(NC(=S)Nc1nc2cc(Br)ccc2s1)c1ccc([N+](=O)[O-])cc1,50,50,50,50,50,50,50,32.4,56.5,50,,,,,
Nc1ccc2sc(NC(=S)NC(=O)c3ccccc3)nc2c1,50,50,50,25,25,50,25,38.6,70.1,50,50,50,50,50,
O=C(NC(=S)Nc1nc2ccccc2s1)N1CCOCC1,25,50,50,25,25,25,25,29.3,51.8,50,25,50,25,25,
O=C(NC(=S)Nc1nc2ccccc2s1)c1ccccc1,,,,25,50,50,50,37.3,57.5,,,,,,
O=C(NC(=S)Nc1nc2cc([N+](=O)[O-])ccc2s1)N1CCOCC1,10,25,10,5,15,5,20,31,54.8,20,15,25,20,15,
O=C(NC(=S)Nc1nc2cc(Br)ccc2s1)c1cccs1,,,,,,,,24.2,46.5,,50,25,50,25,IC50 (MCF7 [4]): 15.7 µM; IC50 (MCF7 [5]): 12.1 µM
O=C(NC(=S)Nc1nc2cc(Br)ccc2s1)N1CCOCC1,25,25,50,25,50,25,50,18.1,38.9,50,50,50,50,25,IC50 (MCF7 [4]): 20.3 µM; IC50 (MCF7 [5]): 6.95 µM
O=C(NC(=S)Nc1nc2ccccc2s1)c1cccs1,50,50,50,25,50,50,25,32.6,68.2,50,50,50,50,25,
O=C(NC(=S)Nc1nc2cc([N+](=O)[O-])ccc2s1)c1cccs1,10,25,15,10,15,15,20,35.9,72.6,25,15,20,20,15,
NYSTATIN,,,,,,,,,,,,,,,MIC (Nakaseomyces glabratus): 2 mg/L; MIC (Candida albicans): 1 mg/L; MIC (Candida tropicalis): 4 mg/L; MIC (Pichia kudriavzevii): 0.5 mg/L
Nc1ccc2sc(NC(=S)NC(=O)N3CCOCC3)nc2c1,20,25,50,15,20,20,25,26.4,45.3,50,25,50,20,20,IC50 (MCF7 [4]): 19.2 µM; IC50 (MCF7 [5]): 17.1 µM
CCCC(=O)NC(=S)Nc1nc2cc(N)ccc2s1,50,50,50,50,20,50,50,44.7,,,,,,,
CCCC(=O)NC(=S)Nc1nc2ccccc2s1,,,,50,20,50,25,36.6,56.7,,,,,,
CCCC(=O)NC(=S)Nc1nc2cc([N+](=O)[O-])ccc2s1,50,50,50,25,20,50,25,> 100,,,20,20,20,,
O=C(NC(=S)Nc1nc2cc([N+](=O)[O-])ccc2s1)c1ccc([N+](=O)[O-])cc1,25,50,50,25,25,25,25,35.2,68.5,50,25,50,25,50,
GENTAMICIN,,,,,,,,,,,,,,,MIC (Enterobacter cloacae): 2 mg/L; MIC (Pseudomonas aeruginosa): 1 mg/L; MIC (Proteus vulgaris): 2 mg/L
Nc1ccc2sc(NC(=S)NC(=O)c3cccs3)nc2c1,,,,20,25,25,25,28.4,56.1,,50,50,25,20,
O=C(NC(=S)Nc1nc2ccccc2s1)c1ccc([N+](=O)[O-])cc1,,,,,,,,33.8,62.6,,,,,,
Nc1ccc2sc(NC(=S)NC(=O)c3ccc([N+](=O)[O-])cc3)nc2c1,50,50,50,50,50,25,50,33.2,63.1,50,25,50,25,25,
O=C(NC(=S)Nc1nc2cc([N+](=O)[O-])ccc2s1)c1ccccc1,20,25,50,15,25,50,50,41.6,75.1,15,25,20,15,20,
CCCC(=O)NC(=S)Nc1nc2cc(Br)ccc2s1,50,50,50,50,25,50,50,45.7,60.2,,50,50,50,,
NCC[C@H](O)C(=O)N[C@@H]1C[C@H](N)[C@@H](O[C@H]2O[C@H](CN)[C@@H](O)[C@H](O)[C@H]2O)[C@H](O)[C@H]1O[C@H]1O[C@H](CO)[C@@H](O)[C@H](N)[C@H]1O [AMIKACIN],0.5,2,4,,,,,,,2,,,,,
O=C(NC(=S)Nc1nc2cc(Br)ccc2s1)c1ccccc1,50,50,50,25,25,50,50,32.1,64.6,50,,,,,

# Reference: ChEMBL document CHEMBL1157014, “Synthesis, characterization and biological evaluation of some thiourea derivatives bearing benzothiazole moiety as potential antimicrobial and anticancer agents” (Eur J Med Chem, 2010)
